Test results as given in ChEMBL document CHEMBL1121898, “Potential antiestrogens. Synthesis and evaluation of mammary tumor inhibiting activity of 1,2-dialkyl-1,2-bis(3'-hydroxyphenyl)ethanes” (1981).
Calls of active or inactive are those of the source. The rule behind the calls is not given here.

Columns and labels:
[1] = target: T1, Estrogen receptor (Mus musculus) (UniProt O08537+P19785); assay: Antiestrogenic activity in uterotrophic test in mice at 0 ug; type: functional
Procedure, shortened: (§1)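 Immature female NMRI mice, 20 days old (14.5 ± 1.2 g), randomly grouped 10 per group. Each received a daily sc injection for 3 days of 0.1 mL olive oil solution containing test compound, together with estrone to stimulate uterine growth. Uteri were removed 24 h after the last injection and weighed. Results are reported as % inhibition of the estrone-stimulated uterine weight gain, mean ± SD.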

[2] = target: T1, Estrogen receptor (Mus musculus); assay: Antiestrogenic activity in uterotrophic test in mice at 100 ug; type: functional; procedure, shortened: as §1
[3] = target: T1, Estrogen receptor (Mus musculus); assay: Antiestrogenic activity in uterotrophic test in mice at 1000 ug; type: functional; procedure, shortened: as §1
[4] = target: T1, Estrogen receptor (Mus musculus); assay: Antiestrogenic activity in uterotrophic test in mice at 3.3 ug; type: functional; procedure, shortened: as §1
[5] = target: T1, Estrogen receptor (Mus musculus); assay: Inhibitory activity in mouse uterine weight test at 0.1 ug; type: functional
Procedure, shortened: (§2)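 Antiuterotrophic (Dorfman) assay in immature 20-day-old female NMRI mice, groups of 10. Uterine growth was stimulated with estrone (0.1 μg) and the test compound was given alongside it, sc daily for 3 days in 0.1 mL olive oil. Uteri were taken 24 h after the last dose. Uterine weight is reported as means ± SD and inhibition as % of the estrone-stimulated response.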

[6] = target: T1, Estrogen receptor (Mus musculus); assay: Inhibitory activity in mouse uterine weight test at 100 ug; type: functional; procedure, shortened: as §2
[7] = target: T1, Estrogen receptor (Mus musculus); assay: Inhibitory activity in mouse uterine weight test at 1000 ug; type: functional; procedure, shortened: as §2
[8] = system: Estrogen receptor (Bos taurus); assay: Displacement of [3H]estradiol from calf estrogen receptor
Mus musculus = species on record: Mus musculus; assay: Vaginal cornification test in mice at 0.1 ug; cornified nonnucleated cells present (estrus); type: functional, organism-based

T1 sequence (O08537 whole entry, looked up): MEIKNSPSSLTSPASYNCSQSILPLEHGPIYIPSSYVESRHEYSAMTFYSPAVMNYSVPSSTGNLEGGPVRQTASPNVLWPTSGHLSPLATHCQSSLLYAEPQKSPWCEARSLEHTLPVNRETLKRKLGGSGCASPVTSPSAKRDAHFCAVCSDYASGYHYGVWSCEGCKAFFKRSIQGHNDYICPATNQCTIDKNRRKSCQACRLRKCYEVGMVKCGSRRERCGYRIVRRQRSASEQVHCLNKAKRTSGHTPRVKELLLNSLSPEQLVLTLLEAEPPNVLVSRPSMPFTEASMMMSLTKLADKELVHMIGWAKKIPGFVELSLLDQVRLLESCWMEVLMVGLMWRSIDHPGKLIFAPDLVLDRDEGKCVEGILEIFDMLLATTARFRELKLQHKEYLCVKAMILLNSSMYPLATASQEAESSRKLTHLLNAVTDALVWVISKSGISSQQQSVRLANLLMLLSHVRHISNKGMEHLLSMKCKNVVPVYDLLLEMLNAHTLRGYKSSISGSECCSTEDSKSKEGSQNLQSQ
T1 sequence (P19785 whole entry, looked up): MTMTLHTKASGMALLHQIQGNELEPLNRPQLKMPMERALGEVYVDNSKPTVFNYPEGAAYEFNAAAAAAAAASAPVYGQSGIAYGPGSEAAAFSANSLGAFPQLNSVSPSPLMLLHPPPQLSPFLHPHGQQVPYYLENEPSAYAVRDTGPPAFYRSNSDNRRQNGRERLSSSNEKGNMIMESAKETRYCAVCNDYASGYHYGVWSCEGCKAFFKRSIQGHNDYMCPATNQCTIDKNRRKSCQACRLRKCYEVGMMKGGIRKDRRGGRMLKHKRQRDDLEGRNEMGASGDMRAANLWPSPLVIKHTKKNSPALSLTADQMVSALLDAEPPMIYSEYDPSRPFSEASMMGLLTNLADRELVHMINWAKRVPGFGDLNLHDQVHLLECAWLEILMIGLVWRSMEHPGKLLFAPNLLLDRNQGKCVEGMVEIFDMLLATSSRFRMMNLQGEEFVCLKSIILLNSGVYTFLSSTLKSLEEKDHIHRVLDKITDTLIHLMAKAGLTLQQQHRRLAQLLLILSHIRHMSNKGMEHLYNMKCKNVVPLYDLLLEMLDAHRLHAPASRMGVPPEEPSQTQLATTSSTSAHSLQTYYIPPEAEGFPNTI

Structure (SMILES) | Effect [1] | Effect [2] | Effect [3] | Effect [4] | inhibition [5] | inhibition [6] | inhibition [7] | Ka [8] | Activity (Mus musculus)
CCCCCC(c1cccc(O)c1)C(CCCCC)c1cccc(O)c1 (centres undefined) | 10.5 | 34.2 | 34.6 | 39.5 | 5% | 15% | 14% | 3.3e+06 M⁻¹ | –
C[C@]12CC[C@@H]3c4ccc(O)cc4CC[C@H]3[C@@H]1CCC2=O | – | – | – | – | – | – | – | – | Active
